From ChEMBL document CHEMBL3588796 (Bioorg Med Chem, 2015)

Tests used:
[1] = molecular target: T1, Kappa-type opioid receptor (Homo sapiens, UniProt P41145); experiment: Antagonist activity against HA-tagged human recombinant kappa opioid receptor expressed in CHO cells assessed as inhibition of U69,593-induced ERK phosphorylation pre-incubated with compound before U69,593 stimulation for 10 mins relative to control; format: cell-based; set-up: concentration or dose not given beside the values
How it was run: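 hKOR-CHO cells, 15,000 per well, plated overnight at 37 °C and serum-starved 1 h. Compound added, then 100 nM U69,593 for 10 min at 37 °C. Fixed cells stained overnight at 4 °C for phospho- and total ERK1/2. In-cell western read by infrared imaging at 700/800 nm. Three-parameter nonlinear fit; 2–4 replicates per experiment, n ≥ 3.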

Mu-type opioid receptor [2] = molecular target: T2, Mu-type opioid receptor (Homo sapiens, UniProt P35372); experiment: Binding affinity to mu opioid receptor (unknown origin)
[3] = molecular target: T3, Delta-type opioid receptor (Homo sapiens, UniProt P41143); experiment: Binding affinity to delta opioid receptor (unknown origin)
[4] = molecular target: Kappa-type opioid receptor (Rattus norvegicus, UniProt P34975); experiment: Displacement of radio-labeled U69,593 from rat kappa opioid receptor expressed in HEK293 cell membranes
[5] = molecular target: T1, Kappa-type opioid receptor; experiment: Antagonist activity against human kappa opioid receptor expressed in human U2OS cells co-expressing beta-arrestin2 pre-treated for 15 mins before U69,593 stimulation for 90 mins by DiscoveRx beta-arrestin2 recruitment based PathHunter assay relative to control; format: cell-based; set-up: concentration or dose not given beside the values
How it was run: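 U2OS-hKOR-βarrestin2 PathHunter cells, 5,000 per well, plated overnight in Opti-MEM with 1% FBS. Antagonist pretreatment 15 min at 37 °C, then 1 μM U69,593 for 90 min at 37 °C. Detection reagent 60 min at room temperature; chemiluminescence read-out. Concentration-response curves fitted by three-parameter regression; n ≥ 3 independent experiments.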

[6] = molecular target: T1, Kappa-type opioid receptor; experiment: Antagonist activity against HA-tagged human recombinant kappa opioid receptor expressed in CHO cell membranes incubated for 1 hr by [35S]GTPgammaS binding assay; format: functional
[7] = molecular target: T1, Kappa-type opioid receptor; experiment: Antagonist activity against HA-tagged human recombinant kappa opioid receptor expressed in CHO cells assessed as inhibition of U69,593-induced ERK phosphorylation pre-incubated with compound before U69,593 stimulation for 10 mins; format: cell-based
[8] = molecular target: T1, Kappa-type opioid receptor; experiment: Antagonist activity against human kappa opioid receptor expressed in human U2OS cells co-expressing beta-arrestin2 pre-treated for 15 mins before U69,593 stimulation for 90 mins by DiscoveRx beta-arrestin2 recruitment based PathHunter assay; format: cell-based
[9] = molecular target: T3, Delta-type opioid receptor; experiment: Antagonist activity against delta opioid receptor (unknown origin)
Mu-type opioid receptor [10] = molecular target: T2, Mu-type opioid receptor; experiment: Antagonist activity against mu opioid receptor (unknown origin)

T3 sequence (P41143 whole entry): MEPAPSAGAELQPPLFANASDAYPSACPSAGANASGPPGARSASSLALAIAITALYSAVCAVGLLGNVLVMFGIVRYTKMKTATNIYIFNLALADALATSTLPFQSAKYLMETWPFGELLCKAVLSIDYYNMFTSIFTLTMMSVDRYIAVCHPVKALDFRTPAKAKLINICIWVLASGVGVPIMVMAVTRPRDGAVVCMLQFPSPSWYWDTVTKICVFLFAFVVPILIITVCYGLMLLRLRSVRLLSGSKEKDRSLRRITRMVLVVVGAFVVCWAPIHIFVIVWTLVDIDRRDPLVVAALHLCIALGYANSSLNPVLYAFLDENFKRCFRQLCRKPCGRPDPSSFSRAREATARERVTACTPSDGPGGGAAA
T1 sequence (P41145 whole entry): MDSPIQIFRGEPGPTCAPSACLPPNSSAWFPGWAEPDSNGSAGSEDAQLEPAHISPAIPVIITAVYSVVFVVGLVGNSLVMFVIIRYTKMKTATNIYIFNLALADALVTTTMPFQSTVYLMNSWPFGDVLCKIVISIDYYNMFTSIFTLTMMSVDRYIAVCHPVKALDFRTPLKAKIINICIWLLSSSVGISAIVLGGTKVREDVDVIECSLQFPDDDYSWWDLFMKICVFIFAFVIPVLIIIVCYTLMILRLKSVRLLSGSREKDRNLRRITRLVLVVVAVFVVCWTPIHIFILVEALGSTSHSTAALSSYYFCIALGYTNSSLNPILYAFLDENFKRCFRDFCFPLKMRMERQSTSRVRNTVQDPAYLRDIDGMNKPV
Sequence of Kappa-type opioid receptor (Rattus norvegicus, UniProt P34975) (P34975 whole entry): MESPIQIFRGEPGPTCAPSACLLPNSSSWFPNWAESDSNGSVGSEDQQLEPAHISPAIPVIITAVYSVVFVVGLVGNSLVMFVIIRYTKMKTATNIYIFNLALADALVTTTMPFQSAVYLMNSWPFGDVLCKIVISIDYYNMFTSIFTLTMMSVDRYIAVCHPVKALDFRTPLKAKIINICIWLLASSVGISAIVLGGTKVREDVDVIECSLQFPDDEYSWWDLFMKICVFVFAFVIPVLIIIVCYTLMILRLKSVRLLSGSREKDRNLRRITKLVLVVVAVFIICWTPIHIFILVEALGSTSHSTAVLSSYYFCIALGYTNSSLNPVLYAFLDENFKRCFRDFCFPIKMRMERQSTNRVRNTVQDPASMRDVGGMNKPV
T2 sequence (P35372 whole entry): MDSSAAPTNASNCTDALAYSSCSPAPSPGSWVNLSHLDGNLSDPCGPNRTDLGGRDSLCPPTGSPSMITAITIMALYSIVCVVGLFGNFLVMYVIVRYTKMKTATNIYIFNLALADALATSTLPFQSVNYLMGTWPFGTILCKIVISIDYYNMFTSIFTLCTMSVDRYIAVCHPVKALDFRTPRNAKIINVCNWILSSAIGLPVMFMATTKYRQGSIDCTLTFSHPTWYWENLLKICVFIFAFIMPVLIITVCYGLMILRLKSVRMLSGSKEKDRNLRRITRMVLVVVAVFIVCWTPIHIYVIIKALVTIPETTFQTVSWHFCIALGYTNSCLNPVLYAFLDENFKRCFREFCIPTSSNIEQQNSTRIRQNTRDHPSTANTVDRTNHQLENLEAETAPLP

**Q.** For `Cc1ccc(S(=O)(=O)N2CCc3cc(C(=O)NCCN(Cc4ccc(Cl)cc4)C(C)(C)C)ccc3C2)cc1`, which inhibition [1] is on record?
**A.** Its inhibition is greater than 86%.

**Q.** And the Ki (Mu-type opioid receptor [2])?
**A.** Its Ki is greater than 10 µM.

**Q.** What about the Ki [3] of the same compound?
**A.** The Ki was greater than 10 µM.

**Q.** And the Ki [4]?
**A.** Its Ki is 0.053 µM.

**Q.** And the inhibition [5]?
**A.** Its inhibition is greater than 86%.

**Q.** For `Cc1ccc(S(=O)(=O)N2CCc3cc(C(=O)NCCN(Cc4ccc(F)cc4)C(C)C)ccc3C2)cc1`, which inhibition [1] is on record?
**A.** The inhibition was greater than 86%.

**Q.** What about the inhibition [5] of the same compound?
**A.** The inhibition was greater than 86%.

**Q.** How did the IC50 ([6]; read-out: IC50) turn out when `Cc1ccc(S(=O)(=O)NCc2ccc(C(=O)NC3CCN(Cc4ccccc4)C3)cc2)cc1` (stereo not given) was run?
**A.** The IC50 was greater than 18 µM.

**Q.** What does the source list for `CCc1ccc(S(=O)(=O)N2CCc3cc(C(=O)NCCN(Cc4ccc(Br)cc4)C(C)C)ccc3C2)cc1`?
**A.** inhibition [1]: > 86%; inhibition [5]: > 86%

**Q.** Which results are given for `Cc1ccc(S(=O)(=O)NCc2ccc(C(=O)NCCN(Cc3ccc(Br)cc3)C(C)C)cc2)cc1`?
**A.** inhibition [1]: > 86%; inhibition [5]: > 86%

**Q.** `Cc1ccc(S(=O)(=O)N2CCc3cc(C(=O)NCCN(Cc4ccc(Cl)cc4)C(C)C)ccc3C2)cc1` was tested. Which inhibition [1] did it give?
**A.** Its inhibition is greater than 86%.

**Q.** And the inhibition [5]?
**A.** Its inhibition is greater than 86%.

**Q.** What does the source list for `CCc1ccc(S(=O)(=O)N2CCc3cc(C(=O)NCCN(Cc4ccccc4)C(C)(C)C)ccc3C2)cc1`?
**A.** inhibition [1]: > 86%; inhibition [5]: > 86%

**Q.** With `Cc1ccc(S(=O)(=O)N(C)Cc2ccc(C(=O)N(C)CCN(Cc3ccccc3)C(C)C)cc2)cc1` as the compound, how does the IC50 [7] read?
**A.** The IC50 was “Not Active”.

**Q.** And the IC50 [8]?
**A.** Its IC50 is “Not Active”.

**Q.** And the IC50 ([6]; cho)?
**A.** The IC50 was “Not Active”.

**Q.** `Oc1ccc2c3c1O[C@H]1c4[nH]c5c(c4C[C@@]4(O)[C@@H](C2)N(CC2CC2)CC[C@]314)C[C@@]1(O)[C@H]2Cc3ccc(O)c4c3[C@@]1(CCN2CC1CC1)[C@H]5O4` was tested. Which inhibition [1] did it give?
**A.** Its inhibition is greater than 86%.

**Q.** What about the inhibition [5] of the same compound?
**A.** The inhibition was greater than 86%.

**Q.** With `Cc1ccc(S(=O)(=O)NCc2ccc(C(=O)NCCN(Cc3ccccc3)C(C)C)cc2)cc1` as the compound, how does the inhibition [1] read?
**A.** The inhibition was greater than 86%.

**Q.** And the IC50 [9]?
**A.** Its IC50 is greater than 32 µM.

**Q.** What about the Ki (Mu-type opioid receptor [2]) of the same compound?
**A.** Its Ki is 0.306 µM.

**Q.** And the Ki [3]?
**A.** Its Ki is 1.09 µM.

**Q.** What about the Ki [4] of the same compound?
**A.** Its Ki is 0.05 µM.

**Q.** And the IC50 (Mu-type opioid receptor [10])?
**A.** Its IC50 is greater than 24 µM.

**Q.** What about the inhibition [5] of the same compound?
**A.** The inhibition was greater than 86%.

**Q.** Which results are given for `Cc1cc(C)c(S(=O)(=O)N2CCc3cc(C(=O)NCCN(Cc4ccc(Br)cc4)C(C)(C)C)ccc3C2)c(C)c1`?
**A.** inhibition [1]: > 86%; inhibition [5]: > 86%

**Q.** What does the source list for `Cc1cc(C)c(S(=O)(=O)N2CCc3cc(C(=O)NCCN(Cc4ccc(F)cc4)C(C)(C)C)ccc3C2)c(C)c1`?
**A.** inhibition [1]: > 86%; inhibition [5]: > 86%

**Q.** Which results are given for `Cc1ccc(S(=O)(=O)N2CCc3cc(C(=O)NCCN(Cc4ccccc4)C(C)(C)C)ccc3C2)cc1`?
**A.** inhibition [1]: > 86%; Ki (Mu-type opioid receptor [2]): 1.75 µM; Ki [3]: 2.33 µM; Ki [4]: 0.037 µM; inhibition [5]: > 86%

**Q.** Which inhibition [1] does the source give for `Cc1ccc(S(=O)(=O)N2CCc3cc(C(=O)NCCN(Cc4ccc(Br)cc4)C(C)(C)C)ccc3C2)cc1` here?
**A.** The inhibition was greater than 86%.

**Q.** What about the inhibition [5] of the same compound?
**A.** Its inhibition is greater than 86%.

**Q.** Which IC50 ([6]; read-out: IC50) does the source give for `Cc1ccc(S(=O)(=O)NCc2ccc(C(=O)NCCN3Cc4ccccc4C3)cc2)cc1` here?
**A.** Its IC50 is greater than 18 µM.

**Q.** For `Cc1ccc(S(=O)(=O)N2CCc3cc(C(=O)NCCN(Cc4ccc(F)cc4)C(C)(C)C)ccc3C2)cc1`, which inhibition [1] is on record?
**A.** Its inhibition is greater than 86%.

**Q.** And the inhibition [5]?
**A.** Its inhibition is greater than 86%.

**Q.** Which results are given for `Cc1ccc(S(=O)(=O)N2CCc3cc(C(=O)NCCN(Cc4ccc(Br)cc4)C(C)C)ccc3C2)cc1`?
**A.** inhibition [1]: > 86%; Ki (Mu-type opioid receptor [2]): 8.17 µM; Ki [3]: 5.19 µM; Ki [4]: 0.073 µM; inhibition [5]: > 86%

**Q.** Which results are given for `Cc1cc(C)c(S(=O)(=O)N2CCc3cc(C(=O)NCCN(Cc4ccccc4)C(C)C)ccc3C2)c(C)c1`?
**A.** inhibition [1]: > 86%; inhibition [5]: > 86%

**Q.** How did the IC50 ([6]; read-out: IC50) turn out when `Cc1ccc(S(=O)(=O)NCc2ccc(C(=O)NCC3CCCN(Cc4ccccc4)C3)cc2)cc1` (stereo not given) was run?
**A.** Its IC50 is greater than 18 µM.
